In ChEMBL document CHEMBL2034979, “Design, synthesis and antiviral activity of novel quinazolinones” (Eur J Med Chem, 2012):

Legend:
[1] = Cytotoxicity against human TZM-bl cells at 10 uM after 48 hrs by MTT assay; format: cell-based
Summary of the method: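 TZM-bl cells plated and held 18 h at 37 °C, then exposed to compounds for 48 h. MTT (5 mg/mL stock, 20 µL per well) added and incubated 3 h at 37 °C. Plates shaken 10 min at room temperature. OD550 read against a 690 nm reference. Single test concentration of 10 µM.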

[2] = system: Human immunodeficiency virus; assay: Antiviral activity against HIV infected in human TZM-bl cells at 10 uM after 48 hrs by luciferase-based reporter gene assay; format: functional; details: Human immunodeficiency virus 1, TZM-bl
Summary of the method: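 TZM-bl cells seeded at 10^4 cells/well. Next day, compounds were added at 10 µM with AZT and MK-0518 reference controls, then pseudotyped HIV-1 was added (final DMSO 2%). Plates were incubated 48 h at 37 °C in humidified CO2. Steady-Glo substrate was added, cells lysed 20 min in the dark, and luciferase luminescence was read.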

[3] = system: Tobacco mosaic virus; assay: In vitro antiviral activity against TMV assessed as inhibition rate at 500 ug/mL; format: functional
[4] = system: Tobacco mosaic virus; assay: In vivo antiviral activity against TMV assessed as viral inactivation effect at 500 ug/mL; format: functional
[5] = system: Tobacco mosaic virus; assay: In vivo antiviral activity against TMV assessed as curative effect at 500 ug/mL; format: functional
[6] = system: Tobacco mosaic virus; assay: In vivo antiviral activity against TMV assessed as protection effect at 500 ug/mL; format: functional

Structure (SMILES) | Activity [1] | inhibition at 10 µM [2] [%] | inhibition at 500 µg/mL [3] [%] | Activity [4] [%] | Activity [5] [%] | Activity [6] [%]
COc1c(C(=O)NCc2ccc(F)cc2)ccc2c1C(=O)N(C)C(c1ccc(F)cc1)N2 (centres undefined) | Non-toxic | 31 | 24.2 | 30.4 | 26.3 | 28.9
COc1c(C(=O)NCc2ccc(F)cc2)ccc2c1C(=O)N(C)C(c1ccc([N+](=O)[O-])cc1)N2 (centres undefined) | Non-toxic | 64.9 | 19.5 | 18.9 | 15 | 20.3
COc1c(C(=O)NCc2ccc(F)cc2)ccc2c1C(=O)N(C)C(c1ccco1)N2 (centres undefined) | Non-toxic | 8.1 | 7.5 | 8.2 | 0 | 0
COc1c(C(=O)NCc2ccc(F)cc2)ccc2c1C(=O)N(C)C(c1cccs1)N2 (centres undefined) | Non-toxic | 17.5 | 16.3 | 13.7 | 0 | 5.4
COc1c(C(=O)NCc2ccc(F)cc2)ccc2c1C(=O)N(C)C(c1ccccn1)N2 (centres undefined) | Non-toxic | 9.9 | 0 | 15.2 | 0 | 8.7
CCCCC1Nc2ccc(C(=O)NCc3ccc(F)cc3)c(OC)c2C(=O)N1C (centres undefined) | Non-toxic | 3.2 |  |  |  | 
COc1c(C(=O)NCc2ccc(F)cc2)ccc2c1C(=O)N(C)C(Cc1ccc(F)cc1)N2 (centres undefined) | Non-toxic | 15.6 |  |  |  | 
COc1c(C(=O)NCc2ccc(F)cc2)ccc2c1C(=O)N(C)C(Cc1ccc([N+](=O)[O-])cc1)N2 (centres undefined) | Non-toxic | -17.7 |  |  |  | 
COc1c(C(=O)NCc2ccc(F)cc2)ccc2nc(-c3ccc(F)cc3)n(C)c(=O)c12 | Non-toxic | 27.6 |  | 13.3 | 8.2 | 7.4
COc1c(C(=O)NCc2ccc(F)cc2)ccc2nc(-c3ccc([N+](=O)[O-])cc3)n(C)c(=O)c12 | Non-toxic | -3.8 |  |  |  | 
COc1c(C(=O)NCc2ccc(F)cc2)ccc2nc(-c3ccco3)n(C)c(=O)c12 | Non-toxic | 1.6 | 10 | 0 | 8.9 | 11.7
COc1c(C(=O)NCc2ccc(F)cc2)ccc2nc(-c3cccs3)n(C)c(=O)c12 | Non-toxic | 25.1 | 0 | 20.4 | 9.4 | 12.7
COc1c(C(=O)NCc2ccc(F)cc2)ccc2nc(-c3ccccn3)n(C)c(=O)c12 | Non-toxic | 44.6 | 21.3 | 29.4 | 17.6 | 19.5
CCCCc1nc2ccc(C(=O)NCc3ccc(F)cc3)c(OC)c2c(=O)n1C | Non-toxic | 19.1 |  |  |  | 
COc1c(C(=O)NCc2ccc(F)cc2)ccc2nc(Cc3ccc(F)cc3)n(C)c(=O)c12 | Non-toxic | -27.4 | 21.2 | 10.6 | 15.2 | 17.7
COc1c(C(=O)NCc2ccc(F)cc2)ccc2nc(Cc3ccc([N+](=O)[O-])cc3)n(C)c(=O)c12 | Non-toxic | -33.8 |  | 0 | 0 | 12.4
Cn1c(-c2ccc(F)cc2)nc2ccc(C(=O)NCc3ccc(F)cc3)c(O)c2c1=O | Non-toxic | 68.4 |  |  |  | 
Cn1c(-c2ccc([N+](=O)[O-])cc2)nc2ccc(C(=O)NCc3ccc(F)cc3)c(O)c2c1=O | Non-toxic | 77.5 |  |  |  | 
Cn1c(-c2ccco2)nc2ccc(C(=O)NCc3ccc(F)cc3)c(O)c2c1=O | Non-toxic | -9.2 |  |  |  | 
Cn1c(-c2cccs2)nc2ccc(C(=O)NCc3ccc(F)cc3)c(O)c2c1=O | Non-toxic | 33.2 | 14.5 | 8.2 | 10.9 | 9.8
Cn1c(-c2ccccn2)nc2ccc(C(=O)NCc3ccc(F)cc3)c(O)c2c1=O | Non-toxic | -11 |  |  |  | 
CCCCc1nc2ccc(C(=O)NCc3ccc(F)cc3)c(O)c2c(=O)n1C | Non-toxic | 2.4 |  |  |  | 
Cn1c(Cc2ccc(F)cc2)nc2ccc(C(=O)NCc3ccc(F)cc3)c(O)c2c1=O | Non-toxic | 49.5 |  |  |  | 
Cn1c(Cc2ccc([N+](=O)[O-])cc2)nc2ccc(C(=O)NCc3ccc(F)cc3)c(O)c2c1=O | Non-toxic | 29 | 18.4 | 12.7 | 13.3 | 16.8
Cc1nnc(C(=O)NC(C)(C)c2nc(C(=O)NCc3ccc(F)cc3)c(O)c(=O)n2C)o1 [RALTEGRAVIR] |  | 95.2 |  |  |  | 
NC(=O)c1ncn([C@@H]2O[C@H](CO)[C@@H](O)[C@H]2O)n1 [RIBAVIRIN] |  |  | 38.5 | 34.2 | 32.7 | 39.6
Cc1cn([C@H]2C[C@H](N=[N+]=[N-])[C@@H](CO)O2)c(=O)[nH]c1=O [ZIDOVUDINE] |  | 98.1 |  |  |  | 
